EC50 and Emax data for one compound are collected here from paper PMC3180826 (ACS chemical neuroscience, 2010).

The target in this test is T1, rM1 E401H (Rattus norvegicus, UniProt P08482, E401H).
T1 sequence (P08482 1-460 E401H): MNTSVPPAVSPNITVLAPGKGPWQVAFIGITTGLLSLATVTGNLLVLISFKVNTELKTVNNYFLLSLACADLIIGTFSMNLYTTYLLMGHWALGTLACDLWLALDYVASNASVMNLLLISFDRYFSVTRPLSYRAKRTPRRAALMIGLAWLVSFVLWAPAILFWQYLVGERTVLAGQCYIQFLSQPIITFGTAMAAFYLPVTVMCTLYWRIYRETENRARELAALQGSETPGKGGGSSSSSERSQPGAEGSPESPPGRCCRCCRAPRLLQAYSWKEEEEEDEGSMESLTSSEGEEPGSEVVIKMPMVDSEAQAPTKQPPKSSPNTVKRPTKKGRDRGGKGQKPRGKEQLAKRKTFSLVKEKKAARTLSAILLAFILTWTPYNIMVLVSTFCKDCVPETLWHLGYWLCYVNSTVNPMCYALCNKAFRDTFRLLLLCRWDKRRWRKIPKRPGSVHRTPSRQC
Kind of test: Calcium mobilization, rM1 E401H mutant CHO-K1 cells. It is filed as cell-based. An outline of the steps:
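CHO-K1 cells were transiently transfected overnight at 37 °C with 10 μg of mutant rat M1 cDNA in pcDNA3.1+ using Fugene 6, then plated for the calcium assay. They were loaded with 2 μM Fluo-4 AM for 1 h at 37 °C in HEPES/probenecid-buffered HBSS, pH 7.4. Test compound dose–response series were added at 19 s. Calcium mobilization was measured as fluorescence increase over basal.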

As a reminder, the EC50 is the concentration that produces a half-maximal response. A word on the Emax: it is the maximal effect, on the per cent scale that the assay sets.

With `CCOC(=O)N1CCC(NCCNC(=O)c2ccccc2)CC1` [VU0184670, ethyl 4-(2-benzamidoethylamino)piperidine-1-carboxylate], the EC50 was 1210 nM. In addition, the Emax (CHO-K1, read-out: E401H mutant Emax) came to 29.4%.
